Measured values as given in ChEMBL document CHEMBL3769372, “Specific Inhibitors of HIV Capsid Assembly Binding to the C-Terminal Domain of the Capsid Protein: Evaluation of 2-Arylquinazolines as Potential Antiviral Compounds” (J Med Chem, 2016).
Residues, ends and D or L forms follow the SMILES beside them.

Assays:
[1] = test system: Human immunodeficiency virus 1; assay: Antiviral activity against HIV1 NL4-3 infected in human TZM-bl cells assessed as inhibition of viral replication administered 6 hrs postinfection measured 48 hrs by luciferase reporter gene assay; format: functional, organism-based; conditions: Human immunodeficiency virus 1, NL4-3, TZM-bl
Procedure, shortened: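 TZM-bl cells infected with NL4-3 stock (from MT-4 co-culture) at MOI 1; at 6 h p.i. medium replaced with DMEM containing compound, refreshed at 30 h p.i.; supernatants collected at 52 h p.i. and titrated on fresh TZM-bl cells; infection read by luciferase at 48 h p.i.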

[2] = target: T1, Structural capsid protein (Human immunodeficiency virus 1, UniProt Q76129); assay: Binding affinity to recombinant N-terminal GST-tagged HIV1 NL4-3 capsid C-terminal domain (146 to 231 residues) incubated for 2 hrs by alphascreen assay
Procedure, shortened: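 AlphaScreen competition: GST-fused CA (60 nM) on glutathione acceptor beads and biotinylated peptide (30 nM) on streptavidin donor beads, beads 10 µg/ml. Buffer was PBS, 0.05% Tween 20, 2 mM DTT. Compounds were titrated 0.2–200 µM and incubated 2 h at RT, with emission read at 520–620 nm. Inhibition was normalized to DMSO-only (max) and buffer (min) controls.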

[3] = Cytotoxicity against human TZM-bl cells assessed as cell viability at 10 uM after 48 hrs by MTS assay relative to control; format: cell-based; conditions: read-out: Activity
Procedure, shortened: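 TZM-bl cells (DMEM, 10% FBS, 10 mM HEPES) incubated with compound at 37 °C, 5% CO2 for 48 h in parallel with the infectivity assay; viability by MTS read-out. Tested in triplicate at 10 µM final, with titration 0.625–20 µM; values normalized to DMSO-only treated cells.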

[4] = Binding affinity to recombinant HIV1 NL4-3 capsid L211S mutant by isothermal titration calorimetry; parameters: species or system Human immunodeficiency virus 1
Procedure, shortened: (§1)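 Point mutants made by PCR, expressed solubly in E. coli BL21(DE3)RIL, enriched by ammonium sulphate fractionation (20–50%), then MonoS cation exchange (pH 5.5) and Superdex75 gel filtration. Binding by ITC at 25 °C in 30 mM MES pH 6.0, 10% glycerol, 2 mM 2-mercaptoethanol, 2% DMSO. 320–350 µM peptide ligand was injected in 2 µl steps into 23–33 µM protein, with a buffer-only control.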

[5] = target: T1, Structural capsid protein; assay: Binding affinity to full length HIV1 NL4-3 capsid (1 to 231 residues) by isothermal titration calorimetry
Procedure, shortened: (§2)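 ITC at 25 °C (Auto-iTC200) in 30 mM MES pH 6.0, 10% glycerol, 2 mM 2-mercaptoethanol, 2% DMSO. Protein and peptide concentrations were set by HPLC amino acid analysis. 320–350 µM peptide ligand was injected in 2 µl steps into 23–33 µM protein until saturated. A buffer-only injection control was run, and titrations were repeated in two buffers of differing ionization enthalpy.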

[6] = test system: Human immunodeficiency virus 1; assay: Selectivity ratio of Kd for recombinant HIV1 NL4-3 capsid L211S mutant to Kd for full length HIV1 capsid (1 to 231 residues)
Procedure, shortened: (§3)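 Ratio of ITC-derived KD for each mutant CA to KD for wild-type CA. Titrations were at 25 °C in 30 mM MES pH 6.0, 10% glycerol, 2 mM 2-mercaptoethanol, 2% DMSO. Peptide ligand (320–350 µM) was injected into 23–33 µM protein, with a buffer-only control.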

[7] = Binding affinity to recombinant HIV1 NL4-3 capsid N183A mutant by isothermal titration calorimetry; parameters: species or system Human immunodeficiency virus 1; procedure, shortened: as §1
[8] = target: T1, Structural capsid protein; assay: Binding affinity to HIV1 NL4-3 dimeric capsid C-terminal domain (146 to 231 residues) by isothermal titration calorimetry
Procedure, shortened: (§4)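 VP-ITC at 25 °C in 30 mM MES pH 6.0 with 10% glycerol, 2 mM 2-mercaptoethanol and 2% DMSO; protein concentrations by HPLC amino acid analysis. Ligand concentration was estimated by UV spectra after centrifugation to remove precipitate. 9 µl aliquots of 31 µM ligand went into 3.9 µM CA dimer or 3.1 µM CA CTD dimer to saturation. Ligand-into-buffer heat was subtracted.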

[9] = target: T1, Structural capsid protein; assay: Binding affinity to full length HIV1 NL4-3 dimeric capsid (1 to 231 residues) by isothermal titration calorimetry; procedure, shortened: as §4
[10] = test system: Human immunodeficiency virus 1; assay: Selectivity ratio of Kd for recombinant HIV1 NL4-3 capsid N183A mutant to Kd for full length HIV1 capsid (1 to 231 residues); procedure, shortened: as §3
[11] = target: T1, Structural capsid protein; assay: Binding affinity to HIV1 NL4-3 capsid at 25 degC by isothermal titration calorimetry; procedure, shortened: as §2
[12] = test system: Human immunodeficiency virus 1; assay: Selectivity ratio of Kd for recombinant HIV1 NL4-3 capsid L211A mutant to Kd for full length HIV1 capsid (1 to 231 residues); procedure, shortened: as §3
[13] = test system: Human immunodeficiency virus 1; assay: Selectivity ratio of Kd for recombinant HIV1 NL4-3 capsid Y169A mutant to Kd for full length HIV1 capsid (1 to 231 residues); procedure, shortened: as §3
[14] = Binding affinity to recombinant HIV1 NL4-3 capsid L211A mutant by isothermal titration calorimetry; parameters: species or system Human immunodeficiency virus 1; procedure, shortened: as §1
[15] = Binding affinity to recombinant HIV1 NL4-3 capsid E187A mutant by isothermal titration calorimetry; parameters: species or system Human immunodeficiency virus 1; procedure, shortened: as §1
[16] = Binding affinity to recombinant HIV1 NL4-3 capsid Y169A mutant by isothermal titration calorimetry; parameters: species or system Human immunodeficiency virus 1; procedure, shortened: as §1
[17] = test system: Human immunodeficiency virus 1; assay: Selectivity ratio of Kd for recombinant HIV1 NL4-3 capsid E187A mutant to Kd for full length HIV1 capsid (1 to 231 residues); procedure, shortened: as §3
[18] = target: T1, Structural capsid protein; assay: Binding affinity to HIV1 NL4-3 capsid C-terminal domain (146 to 231 residues) by isothermal titration calorimetry; procedure, shortened: as §2

T1 sequence (Q76129 whole entry, the tested form may be a part): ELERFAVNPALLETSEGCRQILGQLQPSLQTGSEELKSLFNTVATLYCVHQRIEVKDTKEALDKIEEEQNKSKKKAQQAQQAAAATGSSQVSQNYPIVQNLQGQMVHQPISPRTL

C[S+]([O-])c1ccc(Nc2nc(-c3ccncc3)nc3ccccc23)cc1 (stereo not drawn)
IC50 [1]: > 10 µM | IC50 [2]: > 100 µM | viability at 48 h, 10 µM [3]: 98%

CON(C)C(=O)c1ccc(Nc2nc(-c3cccnc3)nc3ccccc23)cc1
IC50 [1]: > 10 µM | IC50 [2]: 37 µM | viability at 48 h, 10 µM [3]: 97%

CSc1ccc(Nc2nc(-c3ccncc3)nc3ccccc23)cc1
IC50 [1]: 10 µM | viability at 48 h, 10 µM [3]: 95%

CCOC(=O)c1cccc(Nc2nc(-c3cccnc3)nc3ccccc23)c1
IC50 [1]: 5 µM | IC50 [2]: 68 µM | viability at 48 h, 10 µM [3]: 83%

OC(c1ccc(Nc2nc(-c3cccnc3)nc3ccccc23)cc1)C(F)(F)F (stereo not drawn)
IC50 [1]: 10 µM | IC50 [2]: > 100 µM | viability at 48 h, 10 µM [3]: 87%

O=C(O)c1ccc(Nc2nc(-c3ccncc3)nc3ccccc23)cc1
IC50 [1]: > 10 µM | IC50 [2]: > 100 µM | viability at 48 h, 10 µM [3]: 98%

CS(=O)(=O)c1ccc(Nc2nc(-c3ccncc3)nc3ccccc23)cc1
IC50 [1]: > 10 µM | IC50 [2]: > 100 µM | viability at 48 h, 10 µM [3]: 97%

CC(=O)c1ccc(Nc2nc(-c3cccnc3)nc3ccccc23)cc1
IC50 [1]: 8 µM | IC50 [2]: 14 µM | viability at 48 h, 10 µM [3]: 93%

CONC(=O)c1ccc(Nc2nc(-c3cccnc3)nc3ccccc23)cc1
IC50 [1]: > 10 µM | IC50 [2]: 63 µM | viability at 48 h, 10 µM [3]: 99%

CC(O)c1ccc(Nc2nc(-c3cccnc3)nc3ccccc23)cc1 (stereo not drawn)
IC50 [1]: > 10 µM | IC50 [2]: > 100 µM | viability at 48 h, 10 µM [3]: 98%

CCNC(=O)c1ccc(Nc2nc(-c3cccnc3)nc3ccccc23)cc1
IC50 [1]: > 10 µM | IC50 [2]: > 100 µM | viability at 48 h, 10 µM [3]: 97%

CCNS(=O)(=O)c1ccc(Nc2nc(-c3cccnc3)nc3ccccc23)cc1
IC50 [1]: > 10 µM | IC50 [2]: > 100 µM | viability at 48 h, 10 µM [3]: 97%

CCOC(=O)c1ccc(Nc2nc(-c3ccncc3)nc3ccccc23)cc1
Kd [4]: 1.9 µM | IC50 [1]: > 10 µM | IC50 [2]: 8 µM | Kd [5]: 0.14 µM | Selectivity ratio [6]: 14 | Kd [7]: 0.89 µM | Kd [8]: 0.038 µM | viability at 48 h, 10 µM [3]: 96% | Kd [9]: 0.14 µM | Selectivity ratio [10]: 7

CC(=O)c1cccc(Nc2nc(-c3cccnc3)nc3ccccc23)c1
IC50 [1]: 8 µM | IC50 [2]: 30 µM | viability at 48 h, 10 µM [3]: 89%

O=C(c1ccc(Nc2nc(-c3cccnc3)nc3ccccc23)cc1)C(F)(F)F
IC50 [2]: > 100 µM | viability at 48 h, 10 µM [3]: 62%

OC(c1ccc(Nc2nc(-c3cccnc3)nc3ccccc23)cc1)(C(F)(F)F)C(F)(F)F
IC50 [2]: > 100 µM | viability at 48 h, 10 µM [3]: 46%

NC(=O)c1ccc(Nc2nc(-c3ccncc3)nc3ccccc23)cc1
IC50 [1]: > 10 µM | IC50 [2]: > 100 µM | viability at 48 h, 10 µM [3]: 97%

O=C(NCCF)c1ccc(Nc2nc(-c3cccnc3)nc3ccccc23)cc1
IC50 [1]: > 10 µM | IC50 [2]: 3 µM | viability at 48 h, 10 µM [3]: 90%

O=C(NCCO)c1ccc(Nc2nc(-c3cccnc3)nc3ccccc23)cc1
IC50 [1]: > 10 µM | IC50 [2]: > 100 µM | viability at 48 h, 10 µM [3]: 100%

O=C(O)c1ccc(-c2nc(-c3ccccc3)c(-c3ccccc3)[nH]2)cc1
Kd [11]: 85 µM

CCOC(=O)c1ccccc1Nc1nc(-c2ccncc2)nc2ccccc12
IC50 [1]: > 10 µM | IC50 [2]: 37 µM | viability at 48 h, 10 µM [3]: 97%

CC(=O)c1ccc(Nc2nc(-c3ccncc3)nc3ccccc23)cc1
IC50 [1]: 4.6 µM | IC50 [2]: 9 µM | viability at 48 h, 10 µM [3]: 96%

CC[C@H](C)[C@H](N)C(=O)N[C@H](C(=O)N[C@@H](Cc1ccccc1)C(=O)N[C@@H](CCC(=O)O)C(=O)N[C@@H](CC(=O)O)C(=O)N[C@@H](CC(C)C)C(=O)N[C@@H](CC(C)C)C(=O)N[C@@H](CC(=O)O)C(=O)N[C@@H](Cc1ccc(O)cc1)C(=O)N[C@@H](Cc1ccc(O)cc1)C(=O)NCC(=O)N1CCC[C@H]1C(N)=O)[C@@H](C)O (H-ITFEDLLDYYGP-NH2)
Selectivity ratio [12]: 4 | Kd [4]: 84 µM | Selectivity ratio [13]: 3 | Kd [14]: 15 µM | Kd [15]: 5 µM | Kd [16]: 13 µM | Selectivity ratio [17]: 1 | Kd [5]: 4 µM | Selectivity ratio [6]: 21 | Kd [7]: 53 µM | Selectivity ratio [10]: 13 | Kd [18]: 3 µM

CCOC(=O)c1cccc(Nc2nc(-c3ccncc3)nc3ccccc23)c1
IC50 [1]: 5.3 µM | IC50 [2]: 21 µM | viability at 48 h, 10 µM [3]: 96%

N#Cc1ccc(Nc2nc(-c3ccncc3)nc3ccccc23)cc1
IC50 [1]: > 10 µM | IC50 [2]: 4 µM | viability at 48 h, 10 µM [3]: 96%

CCOC(=O)c1ccc(Nc2nc(-c3cccnc3C)nc3ccccc23)cc1
IC50 [1]: > 10 µM | IC50 [2]: 14 µM | viability at 48 h, 10 µM [3]: 100%

CCOC(=O)c1ccc(Nc2nc(-c3cccnc3)nc3ccccc23)cc1
IC50 [1]: 4.7 µM | IC50 [2]: 47 µM | viability at 48 h, 10 µM [3]: 84%

NS(=O)(=O)c1ccc(Nc2nc(-c3cccnc3)nc3ccccc23)cc1
IC50 [1]: > 10 µM | IC50 [2]: 80 µM | viability at 48 h, 10 µM [3]: 98%

CCOC(=O)Cc1ccc(Nc2nc(-c3cccnc3)nc3ccccc23)cc1
IC50 [1]: > 10 µM | IC50 [2]: > 100 µM | viability at 48 h, 10 µM [3]: 98%
